Experimental data taken from ChEMBL document CHEMBL1122076, “Synthesis of 2-(alkylamino)-5,6- and -6,7-dihydroxy-3,4-dihydroquinazolines and evaluation as potential dopamine agonists” (J Med Chem, 1982).
Activity calls are given as the source filed them. The rule behind the calls is not given here.

Test system: Canis familiaris
Assay: Evaluated for the percentage vasodilation in the renal artery produced by 3000 nmol administered intra-arterially; NA is No Antagonistic activity
Format: functional, organism-based
Conditions: Canis lupus familiaris
Outline: (§1)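 Anesthetized dogs fitted with an electromagnetic flow probe on the renal artery; a bent 25-gauge needle was inserted proximally into the artery for dosing. Phenoxybenzamine, 5 mg/kg ia, was infused first. A dopamine dose-response curve (11.75, 47, 188 nmol/dog) was run, then rising doses of test agent up to 3000 nmol were injected intra-arterially, each in 0.2 mL.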

Structure (SMILES)	Vasodilation
CN(C)C1=NCc2c(ccc(O)c2O)N1	inactive
NC1=NCc2c(ccc(O)c2O)N1	inactive
CNC1=NCc2c(ccc(O)c2O)N1	inactive
CCCN(CCC)C1=NCc2c(ccc(O)c2O)N1	inactive
CN(C)C1=NCc2cc(O)c(O)cc2N1	inactive
CN(C)C1CCc2c(ccc(O)c2O)C1 (stereo not given)	inactive
NC1CCc2c(ccc(O)c2O)C1 (stereo not given)	inactive

Test system: Canis familiaris
Assay: Evaluated for the percentage vasodilation in the renal artery produced by 3000 nmol administered intra-arterially.
Format: functional, Canis lupus familiaris
Conditions: not given
Outline: as §1

Structure (SMILES)	Vasodilation
CNC1=NCc2cc(O)c(O)cc2N1	50%
NC1=NCc2cc(O)c(O)cc2N1	50%
CCCN(CCC)C1=NCc2cc(O)c(O)cc2N1	50%

Test system: not listed separately
Assay: Evaluated for the pKa value.
Format: physicochemical
Conditions: not given
Outline: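 Hydrochloride salt titrated to determine the pKa of the ammonium ion. Values for related analogues were estimated by extrapolating the pKa values of the corresponding dimethyl ethers.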

pKa	Structure (SMILES)
12	NC1=NCc2cc(O)c(O)cc2N1
11.1	COc1cc2c(cc1OC)NC(N)=NC2
9.84	NCCc1ccc(O)c(O)c1 [DOPAMINE]

Structure (SMILES)	pKa
NC1CCc2cc(O)c(O)cc2C1 (stereo not given)	9.84
NC1CCc2c(ccc(O)c2O)C1 (stereo not given)	9.84
